IC50, Intinsic activity and Prolongation data for 24 molecules are collected here from ChEMBL document CHEMBL1125189, “Relaxant activity of 6-cyano-2,2-dimethyl-2H-1-benzopyran-4-carboxamides and -thiocarboxamides and their analogues in guinea pig trachealis” (J Med Chem, 1991).

For assay [1], the species on record is Cavia porcellus. The assay is described as follows: Inhibition of spontaneous tone in guinea pig tracheal spirals. Format: functional, Trachea. The method, boiled down: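 Guinea pig tracheal spiral strips held isometrically in oxygenated Krebs solution. Intrinsic activity is the ratio of maximum relaxation to the isoprenaline maximum, given as an arithmetic mean.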

The species named for assay [2] is Cavia porcellus. The assay is described as follows: Evaluated by measuring inhibition of spontaneous tone in guinea pig tracheal spirals. It is filed as functional, Trachea. The method, boiled down: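 Guinea pig tracheal spiral strips held isometrically in oxygenated Krebs solution. […] It is generally a geometric mean of ≥3 determinations, except where IC50 >15 μM. Intrinsic activity is the ratio of maximum relaxation to the isoprenaline maximum, given as an arithmetic mean.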

Assay [3] concerns Cavia porcellus. Description: Inhibition of Histamine-induced bronchospasm was measured by measuring % prolongation of collapse time of guinea pig at different intervals of time at a peroral dose of 20 mg/kg (time between dose and challenge 60 min). It is filed as functional. As to conditions: route oral. The method, boiled down: (§1)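 Male guinea pigs (400-460 g) were dosed orally with compound or vehicle and placed in a ca. 8-L chamber. At set times after dosing they were challenged for 4 min with aerosol from 5 mM histamine diphosphate, generated over 20 s by ultrasonic nebulizer. Time from aerosol to collapse was recorded. Data are means ± SE.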

The subject of assay [4] is Cavia porcellus. The assay is described as follows: Inhibition of Histamine-induced bronchospasm was measured by measuring % prolongation of collapse time of guinea pig at different intervals of time at a peroral dose of 20 mg/kg (time between dose and challenge 15 min). It is filed as functional. The settings on record: route oral. The method, boiled down: as §1
Assay [5] deals with Cavia porcellus. The assay is described as follows: Inhibition of Histamine-induced bronchospasm was measured by measuring % prolongation of collapse time of guinea pig at different intervals of time at a peroral dose of 20 mg/kg (time between dose and challenge 30 min). It is filed as functional. The settings on record: route oral. The method, boiled down: as §1
The species entered for assay [6] is Cavia porcellus. The assay is described as follows: Inhibition of Histamine-induced bronchospasm was measured by measuring % prolongation of collapse time of guinea pig. It is filed as functional. The method, boiled down: as §1
Assay [7] relates to Cavia porcellus. The assay is described as follows: Inhibition of Histamine-induced bronchospasm was measured by measuring % prolongation of collapse time of guinea pig at different intervals of time at a peroral dose of 10 mg/kg (time between dose and challenge 60 min). Format: functional. The settings on record: route oral. The method, boiled down: as §1
Assay [8] deals with Cavia porcellus. The assay is described as follows: Inhibition of Histamine-induced bronchospasm was measured by measuring % prolongation of collapse time of guinea pig at different intervals of time at a peroral dose of 20 mg/kg (time between dose and challenge 90 min). It is filed as functional. As to conditions: route oral. The method, boiled down: as §1
In assay [9] the test system is Cavia porcellus. Description: Inhibition of Histamine-induced bronchospasm was measured by measuring % prolongation of collapse time of guinea pig at different intervals of time at a peroral dose of 20 mg/kg (time between dose and challenge 120 min). Format: functional. The settings on record: route oral. The method, boiled down:
as §1

The subject of assay [10] is Cavia porcellus. Description: Inhibition of Histamine-induced bronchospasm was measured by measuring % prolongation of collapse time of guinea pig at different intervals of time at a peroral dose of 5 mg/kg (time between dose and challenge 60 min). Format: functional. As to conditions: route oral. The method, boiled down: as §1
The subject of assay [11] is Cavia porcellus. The assay is described as follows: Inhibition of Histamine-induced bronchospasm was measured by measuring % prolongation of collapse time of guinea pig at different intervals of time at a peroral dose of 10 mg/kg (time between dose and challenge 15 min). Format: functional. The settings on record: route oral. The method, boiled down:
as §1

Turning to `CC(C)(C)/N=C(\S)C1c2cc(C#N)ccc2OC(C)(C)C1O` (stereo in doubt; 11a), in the assay filed under Cavia porcellus [1] (Cavia porcellus, Trachea), the IC50 – broadly, the concentration at which inhibition is half-maximal – was greater than 20 µM. Further, the Intinsic activity in the assay listed under Cavia porcellus [2] worked out at 0.3.
Molecule `CC1(C)Oc2ccc(C#N)cc2C(/C(S)=N/c2ccccc2)C1O` (cis isomer) had an IC50 in the assay filed under Cavia porcellus [1] greater than 20 µM. In addition, the Intinsic activity in the assay listed under Cavia porcellus [2] is on record as 0.14.
Consider `CC(C)(C)/N=C(\S)C1=CC(C)(C)Oc2ccc(C#N)cc21`, for which, in the assay listed under Cavia porcellus [1] (Cavia porcellus, Trachea), the IC50 is greater than 20 µM. Moreover, in the assay filed under Cavia porcellus [2], the Intinsic activity amounted to 0.
For `C/N=C(\S)C1c2cc(C#N)ccc2OC(C)(C)C1O` (trans isomer), the half-inhibitory concentration (IC50) in the assay filed under Cavia porcellus [1] stood at 5.6 µM. Besides, the Intinsic activity in the assay listed under Cavia porcellus [2] worked out at 0.93.
On to `COC1=C(C(=O)Nc2ccccc2)c2cc(C#N)ccc2OC1(C)C`, for which the IC50 in the assay listed under Cavia porcellus [1] (Cavia porcellus, Trachea) was greater than 20 µM.
Consider `CC(C)(C)/N=C(\S)C1c2cc(C#N)ccc2OC(C)(C)C1O` (stereo in doubt; 11b), for which the midpoint of inhibition in the assay listed under Cavia porcellus [1], the IC50, lay at 11.1 µM. In the assay listed under Cavia porcellus [2], the Intinsic activity was determined as 0.79.
`CC1(C)Oc2ccc(C#N)cc2C(/C(S)=N/c2ccccc2)=C1O`: the Prolongation in the assay on Cavia porcellus [3] was found to be 10%; in the assay on Cavia porcellus [4], 63%; in the assay with Cavia porcellus [5], 14%. Besides, in the assay filed under Cavia porcellus [1] (Cavia porcellus, Trachea), the IC50 was found to be 0.25 µM. The molecule further returned an Intinsic activity in the assay listed under Cavia porcellus [2] of 0.99.
With `CC1(C)Oc2ccc(C#N)cc2C(N2CCCC2=O)C1O` (stereo not given) [CROMAKALIM], the Prolongation in the assay filed under Cavia porcellus [6] came out at 174%. This molecule also had an Intinsic activity in the assay filed under Cavia porcellus [2] of 0.89.
Turning to `CC1(C)Oc2ccc(C#N)cc2C(C)(C(=O)Nc2ccccc2)C1=O` (stereo not given), the IC50 in the assay filed under Cavia porcellus [1] (Cavia porcellus, Trachea) is greater than 20 µM.
As for `CC1(C)Oc2ccc(C#N)cc2C(F)(C(=O)Nc2ccccc2)C1=O` (stereo not given), the Prolongation with Cavia porcellus [7] is 10%. Besides, in the assay listed under Cavia porcellus [2], the Intinsic activity is on record as 0.95.
As for `COc1ccc(NC(=O)C2=C(O)C(C)(C)Oc3ccc(C#N)cc32)cc1`, it took 1.2 µM to reach half-maximal inhibition in the assay filed under Cavia porcellus [1] (Cavia porcellus, Trachea) (IC50). The molecule also returned an Intinsic activity in the assay listed under Cavia porcellus [2] of 0.94.
Molecule `CC1(C)Oc2ccc(C#N)cc2C(/C(S)=N/c2ccc(F)cc2)=C1O` had an Intinsic activity in the assay listed under Cavia porcellus [2] of 0.88.
The molecule `CSC(SC)=C1C(=O)C(C)(C)Oc2ccc(C#N)cc21` came in with an IC50 in the assay listed under Cavia porcellus [1] (Cavia porcellus, Trachea) greater than 20 µM.
In the assay listed under Cavia porcellus [2], `C/N=C(\S)C1=C(O)C(C)(C)Oc2ccc(C#N)cc21` gave an Intinsic activity of 0.69.
On to `CC1(C)Oc2ccc(C#N)cc2C(c2nc3ccccc3s2)=C1O`, for which, in the assay on Cavia porcellus [3], the Prolongation was -1%. The molecule also came in with an IC50 in the assay listed under Cavia porcellus [1] (Cavia porcellus, Trachea) of 1.36 µM. Also, in the assay listed under Cavia porcellus [2], the Intinsic activity was found to be 0.96.
Regarding `COc1ccc(NC(=S)C2=C(O)C(C)(C)Oc3ccc(C#N)cc32)cc1`, half-maximal inhibition in the assay listed under Cavia porcellus [1] (Cavia porcellus, Trachea) (IC50) required 6.4 µM. Further, the Intinsic activity in the assay filed under Cavia porcellus [2] stood at 0.6.
`C/N=C(/S)C1=CC(C)(C)Oc2ccc(C#N)cc21`: the Prolongation came out at 230% in the assay on Cavia porcellus [3]; 9% with Cavia porcellus [7]; 175% in the assay on Cavia porcellus [8]; 187% in the assay on Cavia porcellus [9]; 244% in the assay on Cavia porcellus [5]; 12% with Cavia porcellus [10]. The molecule further displayed an Intinsic activity in the assay filed under Cavia porcellus [2] of 0.88.
Molecule `CO/C(=N\c1ccccc1)C1=C(O)C(C)(C)Oc2ccc(C#N)cc21` returned an Intinsic activity in the assay listed under Cavia porcellus [2] of 0.82. For the same molecule, the Prolongation in the assay with Cavia porcellus [10] came out at 1%.
Turning to `CC1(C)Oc2ccc(C#N)cc2C(/C(S)=N/c2ccccc2)C1O` (trans isomer), in the assay listed under Cavia porcellus [1], the IC50 was found to be 3.4 µM. In addition, the Intinsic activity in the assay filed under Cavia porcellus [2] is given as 0.82.
As for `CC1(C)Oc2ccc(C#N)cc2C(C(=O)Nc2ccccc2)=C1O`, the Prolongation is given as -14% in the assay with Cavia porcellus [7] and -6% in the assay on Cavia porcellus [11]. Also, the Intinsic activity in the assay listed under Cavia porcellus [2] worked out at 0.98.
Turning to `C/N=C(\S)C1c2cc(C#N)ccc2OC(C)(C)C1O` (cis isomer), in the assay listed under Cavia porcellus [1] (Cavia porcellus, Trachea), half-maximal inhibition (IC50) was put at 5.92 µM. Also, the Intinsic activity in the assay listed under Cavia porcellus [2] amounted to 0.84.
With `CC(=O)OC1=C(C(=O)N(C(C)=O)c2ccccc2)c2cc(C#N)ccc2OC1(C)C`, the Prolongation with Cavia porcellus [3] is 5%. The molecule also had an IC50 in the assay filed under Cavia porcellus [1] (Cavia porcellus, Trachea) of 1.35 µM. For the same molecule, the Intinsic activity in the assay filed under Cavia porcellus [2] is 0.95.
For `CC1(C)C=C(C(=O)Nc2ccccc2)c2cc(C#N)ccc2O1` the same measures were 34%, 1.14 µM and 0.86.
`CC(C)(C)/N=C(\S)C1=C(O)C(C)(C)Oc2ccc(C#N)cc21`: the midpoint of inhibition in the assay filed under Cavia porcellus [1] (Cavia porcellus, Trachea), the IC50, lay at 4.35 µM. The molecule also registered an Intinsic activity in the assay listed under Cavia porcellus [2] of 0.93.
